Experimental data taken from ChEMBL document CHEMBL5154683, “A 5-FU Precursor Designed to Evade Anabolic and Catabolic Drug Pathways and Activated by Pd Chemistry In Vitro and In Vivo” (J Med Chem, 2022).

Experiments:
[1] = Tmax in male Wistar Han rat at 10 mg/kg, po administered as single dose measured upto 24 hrs; type: ADME, organism-based; conditions: in vivo
Outline: (§1)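 Male jugular-vein-cannulated Wistar Han rats, 263–319 g, single dose. IV: 1 mg/kg as 2 mL/kg of 0.5 mg/mL in 5% DMSO/95% HPCD (20% w/v), not fasted. PO: 10 mg/kg as 5 mL/kg of 2 mg/mL suspension in 5% DMSO/95% tween 80/HPCD vehicle, fasted overnight. Serial cannula blood sampling 0.083/0.25–24 h (n = 3/route); parent quantified by QToF against calibration curve.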

[2] = Prodrug conversion in PBS buffer assessed as 5-Fluorouracil formation by measuring retention time at 100 uM in presence of Pd-resin measured upto 1 hr by UPLC analysis; type: ADME
Outline: (§2)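 Prodrug (100 μM in PBS, pH 7.4) shaken at 1200 rpm, 37 °C with 1 mg/mL Pd resins (30 μm). Sampled at 10, 20, 40 min, 1, 3, 6, 24 and 48 h; analyzed by reverse-phase UPLC (C18, 60 °C, UV 254 nm), products identified by retention time against authentic standards.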

[3] = Prodrug conversion in human liver S9 fraction assessed as DH5FU metabolite formation at 1.6 mM incubated for 1 hr in presence of NADPH by 19F-NMR based analysis; type: ADME, subcellular; conditions: s9, 1 h, 1600 µM
Outline: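 Compound added as 150 mM stock in DMSO-d₆, preincubated 5 min at 37 °C with enzyme mixture, then NADPH added (1 mM) and incubated 1 h at 37 °C, 600 rpm; controls without NADPH and without enzymes. Stopped with EtOAc, dried under N₂, redissolved in DMSO-d₆, DH5FU detected by ¹⁹F NMR vs authentic sample.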

[4] = Apparent permeability across basolateral to apical side in human Caco-2 cells at 10 uM measured after 120 mins by LC-MS/MS analysis; type: ADME, cell-based
Outline: (§3)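 Caco-2 cells (P40-60) seeded at 1 × 10⁵ cells/cm² on Transwells, used on day 20; rinsed and equilibrated 40 min in HBSS pH 7.4. Compound at 10 μM in HBSS, 1% v/v DMSO, added apically (A–B) or basolaterally (B–A); 120 min at 37 °C, 5% CO₂. Lucifer yellow monitored monolayer integrity; LC-MS/MS with eight-point calibration; recovery from C₀ and both compartments.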

[5] = Apparent permeability across apical to basolateral side in human Caco-2 cells assessed as drug recovery at 10 uM measured after 120 mins by LC-MS/MS analysis; type: ADME, cell-based; conditions: read-out: Drug recovery; outline: as §3
[6] = Plasma protein binding in human at 5 uM; type: ADME, cell-free; conditions: read-out: PPB (converted)
Outline: (§4)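 Binding of compound at 5 μM measured in rat and human plasma, with compound recovery determined; n = 3.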

[7] = Plasma protein binding in human assessed as compound recovery at 5 uM; type: ADME, cell-free; conditions: read-out: Drug recovery; outline: as §4
[8] = Stability in Sprague-Dawley rat hepatocytes assessed as parent compound remaining at 10 uM measured after 60 mins by UPLC analysis; type: ADME, cell-based, Hepatocyte; conditions: read-out: Stability
Outline: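 Cryopreserved male Sprague–Dawley rat or male human hepatocytes (0.5 × 10⁶ cells/mL) in Leibovitz buffer with 10 μM compound, 37 °C, shaken 700 rpm, 60 min. Samples at 0 and 60 min quenched 1:1 with ice-cold acetonitrile; supernatant analyzed by UPLC–QToF MS (positive ion). Hepatocyte-only and buffer-only negatives; verapamil and 7-hydroxycoumarin as viability controls.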

[9] = AUC (0 to t) in male Wistar Han rat at 1 mg/kg, iv administered as single dose measured upto 24 hrs; type: ADME, organism-based; set-up: dose 1 mg/kg, time < 24 hrs, route iv; conditions: in vivo; outline: as §1
[10] = AUC (0 to infinity) in male Wistar Han rat at 1 mg/kg, iv administered as single dose measured upto 24 hrs; type: ADME, organism-based; set-up: time < 24 hrs, dose 1 mg/kg, route iv; conditions: in vivo; outline: as §1
[11] = Mean residence time in male Wistar Han rat at 10 mg/kg, po administered as single dose measured upto 24 hrs; type: ADME, organism-based; conditions: in vivo; outline: as §1
[12] = Oral bioavailability in Wistar Han rat at 10 mg/kg administered as single dose measured upto 24 hrs; type: ADME, organism-based; conditions: in vivo; outline: as §1
[13] = AUC (0 to t) in male Wistar Han rat at 1000 mg/kg, po administered as single dose measured upto 24 hrs; type: ADME, organism-based; set-up: dose 1000 mg/kg, time < 24 hrs, route po; conditions: in vivo
Outline: (§5)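 Single oral dose 1000 mg/kg in male and female rats, dosing volume 10 mL/kg (n = 6); animals observed 14 days with clinical checks, functional/neurobehavioral tests and body weight, necropsy on d15; exposure parameters from the toxicokinetic arm of this study.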

[14] = AUC (0 to t) in female Wistar Han rat at 1000 mg/kg, po administered as single dose measured upto 24 hrs; type: ADME, organism-based; set-up: dose 1000 mg/kg, time < 24 hrs, route po; conditions: in vivo; outline: as §5
[15] = AUC (0 to infinity) in maleWistar Han rat at 1000 mg/kg, po administered as single dose measured upto 24 hrs; type: ADME, organism-based; set-up: time < 24 hrs, dose 1000 mg/kg, route po; conditions: male, Wistar Han, in vivo; outline: as §5
[16] = Mean residence time in male Wistar Han rat at 1000 mg/kg, po administered as single dose measured upto 24 hrs; type: ADME, organism-based; conditions: in vivo; outline: as §5
[17] = Mean residence time in female Wistar Han rat at 1000 mg/kg, po administered as single dose measured upto 24 hrs; type: ADME, organism-based; conditions: in vivo; outline: as §5
[18] = Toxicity in BALB/c nude mouse xenografted with human HCT-116 cells assessed as change in body weight at 75 to 150 mg/kg, po administered via oral gavage measured daily for 7 days; type: organism-based; conditions: in vivo, 168 h, dose 75-150 mg/kg, time 7 day
Outline: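 Female BALB/c nude mice, 6–7 weeks, inoculated s.c. with 5 × 10⁵ HCT116 cells in 1:1 Matrigel/PBS; at 200–300 mm³ randomized; Pd resins (2 mg in 50 μL) injected intratumorally (groups 1–3), then oral gavage daily for 7 days with 150 or 75 mg/kg or vehicle; untreated group. Body weight daily, clinical signs twice daily.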

[19] = Drug metabolism in BALB/c mouse bearing HCT-116 tumor assessed as release of 5-FU in plasma at 75 to 150 mg/kg, po administered for 7 days; type: ADME, organism-based; conditions: in vivo, 168 h, dose 75-150 mg/kg, time 7 day
Outline: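 Same HCT116-bearing BALB/c nude mice with intratumoral Pd resins and 7-day oral dosing at 75 or 150 mg/kg; blood collected by microsampling on day 7, 2 h after administration, plasma frozen at –20 °C for analysis.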

[20] = Drug distribution in brain of BALB/c mouse xenografted with human HCT-116 cells at 75 to 150 mg/kg, po administered for 7 days; type: ADME, organism-based; conditions: in vivo, 168 h, dose 75-150 mg/kg, time 7 day
[21] = Toxicity in female Wistar Han rat assessed as abnormal morphological changes in organs at 1000 mg/kg, po administered as single dose measured after 15 days; type: organism-based; conditions: in vivo, 360 h, time 15 day
Outline: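 Single oral dose of 1000 mg/kg in 10 mL/kg to male and female rats (n = 6), then 14 days of observation. Mortality and morbidity checked twice daily, with clinical observations and functional/neurobehavioral tests. Body weight recorded d1, d2, d5, d8, d11 and d14. Gross necropsy on d15.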

[22] = Prodrug conversion in PBS buffer assessed as mono-depropargylated intermediate formation by measuring retention time at 100 uM in presence of Pd-resin measured upto 1 hr by UPLC analysis; type: ADME; outline: as §2

C#CCOc1ncc(F)c(OCC#C)n1
Tmax [1]: 15 min
Retention_time [2]: 0.78 min
Drug metabolism [3]: Metabolite_Notdetected
Papp B→A at 2 h, 10 µM [4]: 38.8 ×10⁻⁶ cm/s
recovery at 2 h, 10 µM [5]: 79.2%
fraction unbound at 5 µM [6]: 0.142
recovery at 5 µM [7]: 95.7%
remaining at 1 h, 10 µM [8]: 95%
AUC(0-t) at 24 h [9]: 324 ng·h/mL
AUC(0-inf) [10]: 330 ng·h/mL
MRT [11]: 1.86 h
F [12]: 187%
AUC(0-t) at 24 h [13]: 1590 µg·h/mL
AUC(0-t) at 24 h [14]: 1210 µg·h/mL
AUC(0-inf) [15]: 2610 µg·h/mL
MRT [16]: 9.7 h
MRT [17]: 13.4 h
Activity [18]: Non-Toxic
Drug metabolism [19]: Metabolite_Detected
Drug uptake [20]: Active
Activity [21]: Non-Toxic
Retention_time [22]: 0.98 min
